WT yeast gro inh: growth inhibition of WT yeast, mitochondrial fusion screen; mitochondrial fusion phenotypic screen, WT strain; inhibition, % at 10 µM; hit rate 2.1% among 190,000; in the data active = inhibition above about 58%; tested in S. cerevisiae
Pf gametocyte: kills late stage P. falciparum gametocytes | inhibition, % at 10.9 µM | P. falciparum stage V gametocytes, ATP luminescence, 24 h | AID 743093 | hit rate 0.065% among 150,000;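 active = inhibition above the mean plus 3 SD of compounds within the control limits, set per campaign, cut at about 38% in these data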
MT stabilize HCS: microtubule stabilizers in HeLa cells. HeLa tubulin immunostaining HCS, 24 h; share of cells brighter than vehicle mean+2SD. hit rate 0.83% among 200,000. % tubulin-high responders, % at 10 µM;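 active = plate Z-score above 3 for both tubulin-high and condensed-nucleus cell shares, with cell loss under 80%, at 10 µM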;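 also: anti alpha tubulin signal scored within the nucleus-defined area of each cell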
KCC2 mod: modulators of human KCC2 chloride dependent transport; Q9H2X9; KCC2 cells, thallium flux FluoZin-2 fluorescence; hit rate 2.2% among 190,000; B-score of Tl+ flux slope (higher = more flux/activation; lower = inhibition) at 10 µM;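 active = thallium flux slope and its plate-corrected score both differing from the plate sample mean at a set confidence after two filtering rounds, in either direction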;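 also: slope of fluorescence scaled to starting intensity during 10 to 20 s after thallium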
Target sequence (Q9H2X9 whole entry, looked up): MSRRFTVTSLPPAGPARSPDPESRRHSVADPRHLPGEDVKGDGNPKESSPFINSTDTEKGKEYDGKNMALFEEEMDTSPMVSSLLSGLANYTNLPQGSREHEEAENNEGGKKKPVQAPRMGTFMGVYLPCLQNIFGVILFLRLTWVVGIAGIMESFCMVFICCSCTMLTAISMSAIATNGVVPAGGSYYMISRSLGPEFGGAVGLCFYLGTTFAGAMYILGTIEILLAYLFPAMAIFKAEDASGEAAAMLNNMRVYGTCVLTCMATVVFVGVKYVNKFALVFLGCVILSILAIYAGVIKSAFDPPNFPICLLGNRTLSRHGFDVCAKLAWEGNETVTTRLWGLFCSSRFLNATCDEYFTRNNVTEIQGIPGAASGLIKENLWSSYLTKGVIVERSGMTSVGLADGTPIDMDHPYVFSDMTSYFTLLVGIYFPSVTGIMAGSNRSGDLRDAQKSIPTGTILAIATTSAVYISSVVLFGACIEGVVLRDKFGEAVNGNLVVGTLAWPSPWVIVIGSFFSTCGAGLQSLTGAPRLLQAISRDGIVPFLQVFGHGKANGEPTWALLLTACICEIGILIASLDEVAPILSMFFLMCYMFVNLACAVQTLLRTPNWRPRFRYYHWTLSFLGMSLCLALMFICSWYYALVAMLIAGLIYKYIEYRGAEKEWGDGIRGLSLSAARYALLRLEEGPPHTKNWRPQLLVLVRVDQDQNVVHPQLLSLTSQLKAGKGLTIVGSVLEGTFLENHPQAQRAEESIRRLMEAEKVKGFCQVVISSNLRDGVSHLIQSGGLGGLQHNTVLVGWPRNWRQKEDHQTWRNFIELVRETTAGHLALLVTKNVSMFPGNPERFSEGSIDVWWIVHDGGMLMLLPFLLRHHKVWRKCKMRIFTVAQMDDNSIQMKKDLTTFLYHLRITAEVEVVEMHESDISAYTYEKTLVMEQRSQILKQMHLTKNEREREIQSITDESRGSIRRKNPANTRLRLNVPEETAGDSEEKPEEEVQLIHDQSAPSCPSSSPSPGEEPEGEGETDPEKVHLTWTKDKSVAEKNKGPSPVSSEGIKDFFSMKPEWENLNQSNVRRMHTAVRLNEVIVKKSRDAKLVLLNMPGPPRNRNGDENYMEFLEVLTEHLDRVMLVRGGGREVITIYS
bCat nuc transl: alters nuclear translocation of beta-catenin in HeLa cells; immunofluorescence imaging; nuclear translocation activity, % at 5 µM; hit rate 0.3% among 190,000; AID 1665;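 active = nuclear translocation activity above 50% at 5 µM, with a well cell count of 50 or more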;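 also: per-cell ratio of nuclear to cytoplasmic median beta-catenin stain intensity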
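System: Human HeLa cells, endogenous beta-catenin | Compound dosing: 5 µM primary, 0.02–20 µM confirmation | Timing: 24 h compound exposure at 37°C, 5% CO2 | Measured by: Fluorescence imaging of beta-catenin antibody stain plus DAPI | Read-out basis: % activation of per-cell nuclear versus cytoplasmic median beta-catenin signal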
Large screens that a line does not name were inactive. This is a sample that favours compounds with a hit; in the whole collection about 4% have one here.

CN(C(=O)CSc1nc(-c2ccccc2)cn1N)C(c1ccccc1)c1ccccc1	none (no result: Pf gametocyte)
O=C(O)Cc1c(C(=O)O)[nH]c2ccc(C(=O)O)cc12	none (no result: WT yeast gro inh, MT stabilize HCS, KCC2 mod)
CCOc1ccc(-n2c3nc4ccccc4nc3c3c(=O)n(Cc4ccco4)cnc32)cc1	KCC2 mod 2.8 (no result: WT yeast gro inh, Pf gametocyte, bCat nuc transl)
Cn1c(N)c(C(=O)COC(=O)CNS(=O)(=O)c2cccc(Cl)c2)c(=O)n(C)c1=O	none
Cc1ccccc1OCCCCc1c(C)n[nH]c1C	WT yeast gro inh 76 (no result: Pf gametocyte, KCC2 mod)
CCOC(=O)c1c(NC(=O)OC)sc(C(=O)N(C)C)c1C	WT yeast gro inh 70.6 (no result: Pf gametocyte)
CC(=O)NC1(c2ccccc2)CCN(CC(=O)N2CCC(C)CC2)CC1	none
COc1ccc(C(=O)N2CCCC(C(=O)N3CCN(c4ccccc4)CC3)C2)cc1 (stereo unspecified)	none (no result: WT yeast gro inh, MT stabilize HCS)
O=C(NC1(C(F)(F)F)N=C2SCCN2C1=O)c1ccccc1F (stereo unspecified)	none (no result: WT yeast gro inh, MT stabilize HCS)
COc1ccc(-c2nc(N)nc(C)c2Oc2ccccc2Br)c(O)c1	WT yeast gro inh 82.6 (no result: bCat nuc transl)
CC(=O)Cc1nsc(NC(=O)c2ccc(-c3ccccc3Cl)o2)n1	MT stabilize HCS 24 (no result: Pf gametocyte)
COc1ccc(OCC(=O)NCCCN2CCOCC2)cc1	none (no result: Pf gametocyte)
COC(=O)c1c(NC(=O)CN2CCC3(O)CCCCC3C2c2ccc(OC)cc2OC)sc(C)c1C (stereo unspecified)	WT yeast gro inh 59.3 (no result: Pf gametocyte)
COc1ccc(Nc2nc(N3CCCCC3)c3ccccc3n2)cc1	WT yeast gro inh 75 (no result: KCC2 mod)
Cc1sc(NC(=S)NC(=O)C2CCCCC2)c(C(N)=O)c1C	none
Cc1onc(-c2ccccc2)c1C(=O)Nc1nnc(COc2ccc(Cl)cc2)s1	WT yeast gro inh 63 (no result: Pf gametocyte)
CC(=O)O[C@H]1C(=O)[C@@]2(C)[C@H]([C@H](OC(=O)c3ccccc3)[C@]3(O)C[C@H](OC(=O)[C@H](O)C(NC(=O)c4ccccc4)c4ccccc4)C(C)=C1C3(C)C)[C@]1(OC(C)=O)CO[C@@H]1C[C@@H]2O (stereo partly specified)	bCat nuc transl 69 (no result: WT yeast gro inh, Pf gametocyte, MT stabilize HCS)
CCCNS(=O)(=O)c1ccc(CCC(=O)N2CCN(c3ccc(F)cc3)CC2)cc1	none
COc1ccc2nc(NCCO)[nH]c2c1	none (no result: KCC2 mod)
NC(=O)c1ccsc1NC(=O)C1CCCN1S(=O)(=O)c1ccc(Cl)cc1 (stereo unspecified)	none (no result: KCC2 mod)
O=C(CSc1cccc2cccnc12)N/N=C/c1ccc(O)cc1	none (no result: WT yeast gro inh, MT stabilize HCS)
Cc1ccc(NC(=O)COc2ccc(Br)cc2C)cc1	none
CC(C)N(C(=S)NC1CCCCC1)c1ccccc1	WT yeast gro inh 58.9 (no result: Pf gametocyte)
Cc1ccc(C2=NNC3(CCOC(C)(C)C3)S2)cc1 (stereo unspecified)	KCC2 mod 25
CC(=O)C(N=Nc1ccccc1)(Sc1nnc(-c2ccccc2)n1-c1ccccc1)C(C)=O	WT yeast gro inh 78.5 (no result: bCat nuc transl)
O=C(Nc1nnc(-c2ccc3c(c2)OCCO3)o1)c1ccc(Cc2ccccc2)cc1	WT yeast gro inh 61 (no result: Pf gametocyte, bCat nuc transl)
CC/C(=C\C1CCCCC1)C(NP(=O)(c1ccccc1)c1ccccc1)c1ccccc1 (stereo unspecified)	WT yeast gro inh 79 (no result: Pf gametocyte)
CC(=O)c1ccc(-n2nnnc2SCC(=O)Nc2cccc(NC(=O)c3ccco3)c2)cc1	WT yeast gro inh 73 (no result: Pf gametocyte)
Cc1cccc(-n2c(-c3csc(C(C)C)c3)n[nH]c2=S)c1	KCC2 mod 7.6
C/C(=N\NC(=S)NCc1ccccc1)c1ccc(C#N)cc1	none
COc1cccc(-n2nnnc2SCC(=O)NCCc2ccccc2)c1	none
O=S(=O)(O)c1ccc(N=Nc2ccccc2)cc1	none (no result: WT yeast gro inh, MT stabilize HCS)
O=S(=O)(Nc1ccccc1N1CCCCC1)c1ccc(Cl)s1	KCC2 mod 12 (no result: Pf gametocyte, bCat nuc transl)
CCOC(=O)c1ccc(NC(=O)C(=O)NCc2ccccn2)cc1	none
COc1cc2[nH]c(=O)c(C(=O)NCc3ccc(F)cc3)c(O)c2cc1OC	none (no result: WT yeast gro inh, MT stabilize HCS, KCC2 mod, bCat nuc transl)
COC(=O)Nc1nc(-c2ccccc2)c(C(=O)c2ccccc2)s1	bCat nuc transl 162 (no result: Pf gametocyte)
Cc1cccc(CN2CCN(C(c3ccccc3)c3ccc(Cl)cc3)CC2)c1 (stereo unspecified)	WT yeast gro inh 66 (no result: Pf gametocyte)
CCOCCCNC(=O)c1ccc2c(c1)N=C(CC)c1cc(Br)ccc1S2	bCat nuc transl 51.5
O=C(Nc1nnc(-c2ccc(Cl)cc2)o1)c1ccc(N2C(=O)CCC2=O)cc1	KCC2 mod 12 (no result: Pf gametocyte)
COc1ccc(NC(=O)c2cccc([N+](=O)[O-])c2)cc1	none
CC(=NCCc1c(C)[nH]c2ccc(OC(F)(F)F)cc12)C1=C(O)CC(c2ccccc2)CC1=O (stereo unspecified)	MT stabilize HCS 13.2
Cc1cccc(NC(=S)N2CCCCC2)c1	none
Fc1ccc(C(CCCn2nnc(-c3cccnc3)n2)c2ccc(F)cc2)cc1	WT yeast gro inh 61.3 (no result: Pf gametocyte)
COc1cc(/C=C(\C#N)c2nc3ccccc3s2)cc([N+](=O)[O-])c1O	WT yeast gro inh 67
CCOc1ccccc1CNC(=O)c1ccc(Sc2ccc(Cl)cc2)c(NC(C)=O)c1	WT yeast gro inh 65
Fc1ccccc1NC(=S)NN(Cc1ccccc1)c1ccccc1	none (no result: Pf gametocyte)
CC1Cc2ccccc2N1C(=S)NC(=O)C1(C)CC1(Cl)Cl (stereo unspecified)	KCC2 mod 93
Cc1cc(C)c(NC(=O)c2cc3c(nc4sccn43)s2)c(C)c1	WT yeast gro inh 75
Cc1cc(NC(=O)CSc2nnc(-c3ccccc3)c(-c3ccccc3)n2)no1	MT stabilize HCS 22
COc1ccc(C)cc1NC(=O)C1COc2ccccc2O1 (stereo unspecified)	none
CN=C1S/C(=C\c2cc(C)n(-c3ccccc3F)c2C)C(=O)N1C	WT yeast gro inh 73 (no result: Pf gametocyte, KCC2 mod)
O=C(COc1ccccc1/C=C1\SC(=O)NC1=O)Nc1ccccc1	KCC2 mod -4.5
CC(C)C(c1nnnn1Cc1ccco1)N1CCN(c2nc3ccccc3s2)CC1 (stereo unspecified)	none (no result: Pf gametocyte)
CCOc1cc(S(=O)(=O)n2ccnc2)ccc1Cl	none
O=C1c2[nH]nc(-c3ccccc3O)c2C(c2cccc(Cl)c2)N1Cc1ccco1 (stereo unspecified)	MT stabilize HCS 17 (no result: KCC2 mod)
O=[N+]([O-])c1ccc(N/N=C/c2c[nH]c3ccccc23)cc1	WT yeast gro inh 87 (no result: Pf gametocyte)
CCN(CC)c1ccc(/C=C2\SC(=O)N(C(C)C)C2=O)o1	none (no result: WT yeast gro inh, Pf gametocyte, MT stabilize HCS)
CCOC(=O)Cc1csc(NC(=O)CN2CCOCC2)n1	none (no result: WT yeast gro inh, MT stabilize HCS, KCC2 mod, bCat nuc transl)
CC1=C(C(=O)OC(C)C)C(c2cccc([N+](=O)[O-])c2)n2c(cc(=O)[nH]c2=S)N1 (stereo unspecified)	none
COc1cccc(S(=O)(=O)NC2CCN(C#N)C2)c1 (stereo unspecified)	none (no result: WT yeast gro inh, MT stabilize HCS, KCC2 mod, bCat nuc transl)
CCC(C)(C)C1CCC2(CC1)NC(=O)N(CC(=O)Nc1nc(-c3ccc(C)cc3)cs1)C2=O (stereo unspecified)	none
O=C(Nc1ccc([N+](=O)[O-])cc1)Nc1ccc(N2CCOCC2)c2nonc12	WT yeast gro inh 79
CCSc1nc2ccccc2c(=O)n1C1CCOC(C)(C)C1 (stereo unspecified)	none (no result: bCat nuc transl)
COC(=O)C1(C(C[N+](=O)[O-])c2ccc(C)cc2)C(=O)NCC1c1ccco1 (stereo unspecified)	none (no result: WT yeast gro inh, MT stabilize HCS)

Assay outcomes as filed in PubChem BioAssay.
